# Like-named read-outs stand apart in the source and are kept apart here.
# Tests used:
# [1] = tested on: PCNSL; conditions: cited from earlier work
# [2] = Pharmacokinetic study: plasma and brain concentration after a single oral dose; assay type: in vivo, SD rats; conditions: for Kp: male, SD, rat, brain/plasma, po
# Summary of the method: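 Male SD rats (219.0–260.5 g), fasted overnight until 4 h post-dose, given one oral dose of 10, 15 or 55 mg/kg depending on compound. n=3 per time point (0.25–24 h). Jugular blood in K2EDTA; plasma by spinning at 4 °C. Brains taken after decapitation, homogenised in 3-fold saline. Samples precipitated with acetonitrile plus internal standards, then LC-MS/MS. Brain/plasma ratio calculated at Cmax.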
# [3] = tested on: SU-DHL-6 cells; experiment: Apoptosis assay; assay type: cell-based
# Summary of the method: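 SU-DHL-6 cells kept in RPMI 1640 with 10% heat-inactivated FBS and penicillin/streptomycin at 37 °C, 5% CO2. Seeded at 4×10^5/mL and left 24 h, then exposed to one of three concentrations of test compound, or DMSO control, for 24 or 48 h. Stained with Annexin V/7-AAD and read by flow cytometry. Live, early apoptotic and late apoptotic/dead populations counted.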
# [4] = Ibrutinib concentration in CSF of a PCNSL patient; assay type: in vivo; conditions: human, po, 560 mg
# [5] = phase II, monotherapy 560 mg/day, intent-to-treat analysis
Kp [2],"Unbound concentration in brain ([2]; SD rats, 15 mg/kg orally, 4 hours after administration)",concentration at 2 h [4] [ng/mL],SMILES,"ORR rate ([1]; phase I/II trial, relapsed/refractory PCNSL patients) [%]","Induction of apoptosis ([3]; SU-DHL-6, three concentrations, 24 or 48 hours)","Pro-apoptosis effect ([3]; SU-DHL-6, 50 µM, after another 24 hours (48 h))","Induction of apoptosis ([3]; SU-DHL-6, 24 hours, 0.5 µM or higher)","Induction of apoptosis ([3]; SU-DHL-6, lower concentration, after another 24 hours (48 h))","Disease control rate ([1]; phase II, monotherapy 560 mg/day, evaluable patients) [%]","Disease control rate [1, 5] [%]","Stable diseases [1, 5] [%]","Objective response rate (ORR) ([1]; recurrent PCNSL patients, single drug, two clinical trials)","Clinical responses ([1]; refractory and recurrent PCNSL, 10 of 13 patients) [%]","Patients who achieved CR ([1]; refractory and recurrent PCNSL, cohort of 13)","Induction of apoptosis ([3]; SU-DHL-6, 0.5 µM)","Induction of apoptosis ([3]; SU-DHL-6, 5 µM, 24 and 48 hours)","Induction of apoptosis ([3]; SU-DHL-6, 50 µM, 24 and 48 hours)"
0.085,–,–,CC#CC(=O)N1CC[C@@H](n2c(=O)n(-c3ccc(Oc4ccccc4)cc3)c3c(N)ncnc32)C1 [tirabrutinib],64,"only induced when cells were treated with high dose tirabrutinib for a relatively longer period of time (50 µM, 48 h)",–,–,–,–,–,–,–,–,–,–,–,–
0.035,below the limit of detection,–,C=CC(=O)N1CCC([C@@H]2CCNc3c(C(N)=O)c(-c4ccc(Oc5ccccc5)cc4)nn32)CC1 [zanubrutinib],–,–,maintained,good ability in inducing cell apoptosis,cells recovered from apoptosis,–,–,–,–,–,–,–,–,–
0.098,–,0.309,C=CC(=O)N1CCC[C@@H](n2nc(-c3ccc(Oc4ccccc4)cc3)c3c(N)ncnc32)C1 [ibrutinib],–,–,–,–,–,70,62,10,50–70%,77,five,not observed,subtle,prominent

# From paper PMC8798964 (Translational Cancer Research, 2021)
